High-throughput results deposited in PubChem by several laboratories.
Sampled rows, rich in hits. Any-hit rate of the full collection: about 4.4%.
AI-2 QS mod – Vibrio harveyi AI-2 quorum sensing modulation; Vibrio harveyi JMH597 AI-2 luminescence/OD600 ratio, 9 h; stronger effect = lower value; strain lacks LuxN and CqsS sensors; 0 = neutral-control median; activity change, % at 7.5 µM; actives 0.4% (n = 300,000); in the data active = activity change below about -75%, passing the limit was not always enough;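 note: luminescence divided by OD600 gain over 9 h not by final OD600 alone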
bovine MsrA act – activates bovine MsrA enzyme | purified bovine MsrA, absorbance read-out | activation, % at 10.6 µM | actives 0.3% (n = 360,000) | AID 602163; in the data active = activation above about 7.5%;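 note: 0% = vehicle and 100% = reference activator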
MsrA inhibitor – inhibitors of bovine MsrA | actives 0.75% (n = 360,000) | inhibition, % at 15.5 µM | purified bovine MsrA, absorbance read-out; in the data active = inhibition above about 4.5%;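 note: 0% = vehicle wells with enzyme and 100% = reference inhibitor wells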
AHR act – human AHR activation; P35869; AHR-responsive luciferase reporter cells, luminescence; activation, % at 5 µM; actives 2.5% (n = 320,000); AID 2796; in the data active = activation above about 47%;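 note: 0% = vehicle wells and 100% = reference agonist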
m5-HT2A agonist – activates the mouse 5-HT2A serotonin receptor | CHO-K1 mHTR2A beta-arrestin complementation, luminescence; percent of 30 µM serotonin response | actives 0.66% (n = 360,000) | P35363 | activation, % at 7.6 µM;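 active = activation above a run cutoff, the mean activation of all tested compounds plus 3 SD, cut at about 14% in these data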;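 note: 0% = plate median of compound wells and 100% = 30 µM serotonin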
Target sequence (P35363 whole entry, looked up): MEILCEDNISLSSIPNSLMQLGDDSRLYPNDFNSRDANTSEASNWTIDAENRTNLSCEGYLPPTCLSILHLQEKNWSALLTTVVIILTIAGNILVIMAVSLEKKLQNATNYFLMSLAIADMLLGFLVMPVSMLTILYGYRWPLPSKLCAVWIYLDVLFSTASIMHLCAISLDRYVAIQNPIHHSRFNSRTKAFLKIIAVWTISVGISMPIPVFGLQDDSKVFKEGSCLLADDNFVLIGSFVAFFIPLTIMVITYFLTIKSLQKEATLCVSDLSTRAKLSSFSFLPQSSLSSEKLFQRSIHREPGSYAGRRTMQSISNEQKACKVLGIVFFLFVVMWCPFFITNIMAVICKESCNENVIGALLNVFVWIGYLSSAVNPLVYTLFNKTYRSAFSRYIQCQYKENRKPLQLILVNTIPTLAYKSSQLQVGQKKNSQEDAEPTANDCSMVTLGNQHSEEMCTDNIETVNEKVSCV
TbMetRS inhib – Trypanosoma brucei MetRS inhibition; inhibition, % at 11.9 µM; purified T. brucei MetRS, ATP depletion, Kinase-Glo luminescence; actives 0.4% (n = 360,000);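 active = inhibition above a per-plate cutoff of the control wells' mean inhibition plus 3 SD, cut at about 5.5% in these data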;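 note: 0% = DMSO wells median and 100% = median of wells with control inhibitor compound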
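Material: parasite MetRS enzyme / Replication: singlicate, one well per compound / Signal: luminescence of leftover ATP / Schedule: 2 h aminoacylation at 25 °C after 15 min preincubation / Medium: HEPES-MgCl2-KCl buffer plus DTT, spermine, BSA, pyrophosphatase / Doses: 11.9 µM single point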
OPRM1 ag – OPRM1 agonism in mouse HTR2A counterscreen | U2OS OPRM1 beta-arrestin PathHunter, luminescence; DMSO 0%, DAMGO 9.3 µM 100% | activation, % at 9.3 µM | actives 5.3% (n = 2,300) | shares compounds with m5-HT2A agonist;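 active = mean activation above the mean of DMSO-only wells plus 3 SD, cut at about 0.5% in these data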
HTR2A ag conf – mouse HTR2A agonism confirmed; shares compounds with m5-HT2A agonist; CHO-K1 PathHunter beta-arrestin recruitment, luminescence; DMSO 0%, 30 µM serotonin 100%; activation, % at 7.6 µM; actives 19% (n = 2,300); AID 624381;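 active = mean activation across triplicates above the hit threshold derived in the original primary screen, cut at about 15% in these data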
An asterisk follows results filed as active; x = no result given.

SMILES	AI-2 QS mod	bovine MsrA act	MsrA inhibitor	AHR act	m5-HT2A agonist	TbMetRS inhib	OPRM1 ag	HTR2A ag conf
CCOC(=O)c1ccc(NC(=O)Cn2nnc(-c3ccccc3)n2)cc1	-5.1	-1.4	1.4	-1.3	20.6*	0.3	0.2	2.5
CC[C@@H]1C=C(C(=O)O)[C@H](c2ccc(Cl)cc2)N1S(=O)(=O)c1ccc(C)cc1	x	-2.2	-0.2	-1.7	16.6*	0.5	-0.6	-0.6
CC(=O)NCCn1c(SCC#N)nc2ccccc2c1=O	8.8	-1.0	-0.2	0.2	14.9*	-0.3	-0.4	-1.7
CCOC(=O)c1[nH]c(C)c(C(=O)OCC(=O)N(Cc2ccccc2)C(C)C)c1C	x	-2.9	0.3	0.3	19.6*	-0.1	-0.6	-0.6
Nc1nc(CN2CCN(c3ccccn3)CC2)nc(Nc2ccc(Cl)cc2)n1	6.7	-1.5	-1.0	6.5	15.4*	1.7	-0.3	72.7*
O=C(c1cn(-c2ccccc2)nc1-c1cccnc1)N1CCN(S(=O)(=O)c2cccc(F)c2)CC1	x	-9.8	0.4	2.4	-5.3	-0.5	x	x
Cc1ccc(S(=O)(=O)N2CCN(C(=O)CSc3ncn[nH]3)CC2)c(C)c1	5.7	-6.6	-0.3	1.3	9.7	-0.4	x	x
CCN(Cc1ccccc1)C(=O)C(=O)c1cn(CC(=O)N2CCCC2)c2ccccc12	5.4	-11.0	0.9	8.1	15.6*	-0.5	-0.7	-3.5
Oc1ccc(-c2cnc(-c3ccc(O)cc3)nc2)cc1	-7.0	-1.2	1.1	6.6	-4.9	-0.2	x	x
COc1cccc(-c2cc3nc(-c4ccccc4)cc(=O)n3[nH]2)c1	23.4	-1.6	-0.3	36.3	-8.0	-0.8	x	x
CCOC(=O)C1CCN(C(=O)CSCc2nc(-c3ccc(OCC)cc3)oc2C)CC1	32.8	-0.1	-0.9	-3.2	16.2*	-1.2	-0.5	-0.3
CC(C)C(NC(=O)/C(=C\c1ccco1)NC(=O)c1ccco1)C(=O)O (centres undefined)	18.8	-0.6	0.6	1.3	19.1*	-0.7	-0.7	-4.4
c1ccc(-c2nc3c([nH]2)CCc2nonc2-3)cc1	27.0	-3.8	1.5	20.9	1.3	-0.1	x	x
CCCC(CNC(C)=O)(C1=CCCCC1)c1ccccc1 (centres undefined)	x	4.1	-1.1	x	-1.1	-0.2	x	x
COc1ccccc1/C=N/NC(=O)CCn1cnc2ccccc21	9.5	-4.6	0.0	34.3	-2.9	-0.1	x	x
COc1ccc(CCN2CC(C(=O)NCCCn3nc(C)cc3C)CCC2=O)cc1 (centres undefined)	20.0	-7.2	-0.1	2.8	18.3*	-0.4	-0.3	2.2
c1ccc(Cc2nnc(N3CCCCC3)c3ccccc23)cc1	-5.3	0.3	2.7	0.8	8.8	0.5	x	x
CCOC(=O)c1ccccc1NC(=O)c1ccc2c(SCC(=O)O)c3c(nc2c1)CCCC3	16.5	-3.1	-0.8	3.2	15.0*	-0.2	-0.6	-0.8
CC(C)(C)OC(=O)N1CCCC(C(=O)Nc2cccc(C(=O)NCc3ccccc3)c2)C1 (centres undefined)	x	-0.3	1.5	x	-4.0	0.7	x	x
COc1cc(NC(=O)Nc2nc(C(N)Cc3ccc(C(F)(F)F)cc3)cs2)cc(OC)c1OC (centres undefined)	x	1.8	-0.7	x	42.2*	-0.1	0.3	28.9*
CCOC(=O)C1=CC[C@@H](c2ccccc2C(F)(F)F)N(S(=O)(=O)c2ccc(C)cc2)[C@H]1c1ccc(C#N)cc1	x	-2.6	0.7	x	17.5*	-0.6	-0.5	-3.0
COc1ccc(Nc2nc(N)nc(CSCCO)n2)cc1	2.7	-3.3	1.1	27.8	0.4	-0.5	x	x
O=C(CN1C(=O)c2cccc([N+](=O)[O-])c2C1=O)N1CCc2ccccc2C1	x	-1.4	-0.5	x	-5.5	-0.1	x	x
COc1cc(NS(=O)(=O)c2cc(NC(C)=O)ccc2OC)c(OC)cc1NC(=O)c1ccccc1	x	0.1	1.1	x	6.2	-0.2	x	x
O=C(CSCC(=O)OCC(=O)c1ccc(Br)cc1)Nc1ccc(Br)cc1	14.1	0.3	-0.6	28.9	1.1	3.0	x	x
SMILES	AI-2 QS mod	bovine MsrA act	MsrA inhibitor	AHR act	m5-HT2A agonist	TbMetRS inhib	OPRM1 ag	HTR2A ag conf
CCCn1c(NCc2cc(C)ccc2O)nc2ccccc21	11.8	-1.7	0.0	10.4	-6.3	3.0	x	x
Cc1sc(-c2ccccn2)nc1OC(=O)c1ccc(F)cc1F	-5.2	-3.3	1.4	0.8	14.8*	-0.1	-0.6	8.0
CSc1ccc(CCNC(=O)CCc2nnc3ccc(N4CCCCC4)nn23)cc1	21.2	-4.2	1.1	-3.0	20.1*	-0.2	0.7*	4.8
Oc1ccc(C(c2nnnn2CCc2ccccc2)N2CCN(c3nc4ccccc4s3)CC2)cc1 (centres undefined)	20.5	-2.9	0.9	-2.7	21.6*	-0.1	-0.6	-2.1
COc1cc(NC(=S)NC(=O)CCc2ccccc2)cc(OC)c1	-0.9	1.9	-1.6	5.3	-2.9	-0.7	x	x
CCOC(=O)C1CCN(C(=O)Nc2ccccc2Cl)CC1	24.3	-3.0	-0.3	1.9	15.0*	-0.6	-0.7	-0.9
Cc1cc2c(nc1C)CCCN2S(=O)(=O)c1cccs1	x	x	0.2	x	x	x	x	x
Clc1ncc(CN2CCN(c3ccccc3)CC2)s1	12.6	-8.8	-0.1	-1.2	31.4*	0.0	-0.7	84.4*
CCC(C)NC(=O)CN1c2cccc3cccc(c23)S1(=O)=O (centres undefined)	25.7	-5.8	-0.2	2.4	-4.9	-0.3	x	x
CCCNC(=O)c1cc(C2CCCCN2C(=O)c2cc(OC)c(C)c(OC)c2)on1 (centres undefined)	x	-9.6	0.1	x	16.5*	-0.4	-0.6	-3.8
COc1ccccc1NS(=O)(=O)c1cccc(C(=O)NNC(=O)c2ccc(O)c(Cl)c2)c1	18.6	0.5	0.8	0.4	15.8*	-0.2	-0.5	-3.0
COc1ccc(CNC(=O)CCCn2nc(C)n3ccnc3c2=O)cc1	30.0	-2.8	-0.1	1.0	25.4*	-0.1	-0.7	-3.1
COc1cc(C(c2nnnn2C(C)(C)C)N2CCN(c3nc4ccccc4s3)CC2)ccc1O (centres undefined)	-1.6	-7.1	-0.3	1.5	29.2*	0.1	-0.6	9.3
Cc1ccc([C@@H]2CC=C(C(=O)O)[C@H](c3ccc(C(C)(C)C)cc3)N2S(=O)(=O)c2ccc(C)cc2)cc1	x	0.6	0.1	-1.3	24.1*	-0.1	-0.3	6.8
CCOc1ccccc1NC(=O)CN1CCc2ccccc2C1	-7.5	-3.1	0.3	15.4	-4.2	-0.7	x	x
Cc1ccc(NC(=O)NC(=O)COC(=O)c2ccc(O)cc2O)c(C)c1	x	0.8	-0.8	x	14.9*	-0.2	-0.3	-1.2
